Consider 3 molecules from ChEMBL document CHEMBL1129305, “Drug delivery systems. 2. Camptothecin 20-O-poly(ethylene glycol) ester transport forms” (J Med Chem, 1996).

Data set [1] in a line: Half life in PBS buffer (pH 5.6) at 37 degree C. The data set is classed as ADME. A digest of the protocol:
(§1)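 Hydrolysis run at 37 °C in PBS, pH 5.6 or pH 7.4 as stated in the line. Half-life is the time for loss of the ester. Runs done in duplicate, with SD ±10%.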

A short description of data set [2]: Half life in PBS buffer (pH 7.4) at 37 degree C. The data set is classed as ADME. In short, it runs like this:
as §1

The nature of data set [3]: Half life in rat plasma at 37 degree C. Format: ADME, organism-based. In short, it runs like this:
(§2)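 Ester incubated at 37 °C in rat or human plasma. Half-life recorded as disappearance of the transport form, with release of parent drug also followed over time. Runs done in duplicate, with SD ±10%.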

The subject of data set [4] is Mus musculus. As to the kind of experiment: Percentage of increased life expectancies (ILS) of mice at a dose of 16 mg/kg camptothecin; ILS = (T/C-1) X 100. The data set is classed as functional. In short, it runs like this:
(§3)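 Mice bearing P388 leukemia dosed ip on days 1–5 to a total of 16 mg/kg camptothecin equivalents, given as aqueous solution or lipid suspension. Groups were 10–20 mice against untreated controls, with survivors counted at 40 days. Read-outs were mean time to death, T/C and ILS = (T/C−1)×100, compared by Student t test assuming equal variances.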

Data set [5] has as its system Mus musculus. As to the kind of experiment: Mean time to death at a dose of 16 mg/kg of camptothecin, mice dosed days 1-5. As to conditions: in vivo. Set-up: dose 16 mg/kg. Format: ADME, organism-based. In short, it runs like this:
as §3

The test system of data set [6] is Mus musculus. As to the kind of experiment: Ratio between mean time to death of treated versus control (survivors at 40 days) at a dose of 16 mg/kg of camptothecin, mice dosed days 1-5. The data set is classed as functional. A digest of the protocol:
as §3

Data set [7] in a line: Half life in human plasma at 37 degree C. Format: ADME, organism-based. A digest of the protocol:
as §2

The nature of data set [8]: Half life in PBS buffer (pH 7.4) at 37 degree C (DMSO employed as cosolvent). As to conditions: PBS buffer with DMSO as cosolvent. The data set is classed as ADME. In short, it runs like this: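 Hydrolysis run at 37 °C in PBS pH 7.4 with DMSO as cosolvent. Half-life recorded in duplicate, with SD ±10%.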

SMILES strings stand for the structures.

As to `CC[C@@]1(OC(=O)CN)C(=O)OCc2c1cc1n(c2=O)Cc2cc3ccccc3nc2-1.O=C(O)C(F)(F)F`, the half-life was 16 h in data set [1], 3.5 h in data set [2], 0.5 h in data set [3] and 0.25 h in data set [7]. Moreover, in data set [4], the ILS at 16 mg/kg stood at 64%. In data set [5], this molecule showed a Mean time to death of 21.7 days. In data set [6], the T/C turned out to be 1.64.
For `CC[C@@]1(OC(C)=O)C(=O)OCc2c1cc1n(c2=O)Cc2cc3ccccc3nc2-1`, the half-life in data set [8] is more than 72 h.
Molecule `CC[C@@]1(O)C(=O)OCc2c1cc1n(c2=O)Cc2cc3ccccc3nc2-1` [CAMPTOTHECIN] gave an increase in life span (ILS) at 16 mg/kg in data set [4] of 193%. Besides, the “Mean time to death” value in data set [5] came to 38.7 days. Further, the T/C in data set [6] is 2.93.

For orientation: half-life means how long it takes for the measured level to halve. Higher therefore signals slow loss. The term ILS denotes how much longer treated animals lived than controls. A low value points to a small benefit in survival.
